We go through 96 compounds from ChEMBL document CHEMBL4513216, “Probing the Open Global Health Chemical Diversity Library for Multistage-Active Starting Points for Next-Generation Antimalarials” (ACS Infect Dis, 2020).

A short description of the series: Toxicity liver stage against HepG2, at 10uM. The class given is cell-based. Further details: test concentration 10 uM, cell line HepG2-A16-CD81EGFP. The following applies: human, HepG2-A16-CD81EGFP cells; read-out: INHIBITION
Put shortly:
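Uninfected HepG2-A16-CD81EGFP cells, 3 × 10^3 per well, 1536-well, plated on prespotted compound at 10 μM final, parasite-free screening media added to match infected plates; puromycin 10 μM positive, DMSO 0.5% negative; run in parallel with 48 h PbLuc assay at 37 °C, 5% CO2; viability by CellTiter-Glo luminescence, normalized to controls.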

`COc1cccc(SCC(=O)N2CCCC(N3CCCC3=O)C2)c1` (stereo unspecified): the cytotoxicity at 10 µM amounted to 6.16%.

`O=C(COCc1nc(-c2ccncc2)no1)NC1CCCCC1`: the cytotoxicity at 10 µM is -8.19%.

On to `CCS(=O)(=O)N1CCCn2nnc(Cn3cccc3)c2C1`, for which the cytotoxicity at 10 µM is 9.77%.

On to `Cc1nccc(C(=O)N2CCCN(Cc3cnn(C(C)C)c3)CC2)n1`, for which the cytotoxicity at 10 µM is -0.239%.

In the case of `COc1cccc(CNCc2c(C(C)C)nn(C)c2N(C)C)c1`, the cytotoxicity at 10 µM is -7.36%.

As to `CN(C)CC1CN(Cc2coc(-c3cccc(F)c3)n2)CCO1` (stereo unspecified), the cytotoxicity at 10 µM was -17.2%.

Consider `CC(C(=O)N1CCCN(c2ncccc2C#N)CC1)n1cncn1` (stereo unspecified), for which the cytotoxicity at 10 µM was -6.54%.

`CC(C)c1noc(C[S+]([O-])CC(=O)Nc2ccc(F)c(F)c2)n1` (stereo unspecified): the cytotoxicity at 10 µM was -8.82%.

Take `Cc1nn(C)c(C)c1C1CCCN1C(=O)c1cc(C(N)=O)cs1` (stereo unspecified): the cytotoxicity at 10 µM was -2.53%.

For the compound `Cc1ccc(CN(C)Cc2cnc(N3CCOCC3)s2)o1`, the cytotoxicity at 10 µM is -8.46%.

In the case of `Cc1ccc2nc(CNCCCN3CCCC3=O)cc(O)c2c1`, the cytotoxicity at 10 µM is -1.14%.

On to `Cc1cc(NCCSc2nccn2C)n2ncnc2n1`, for which the cytotoxicity at 10 µM was determined as 17.5%.

With `CC(C)c1nnc2n1CCN(C(=O)c1ccc(N(C)C)nn1)C2`, the cytotoxicity at 10 µM was -9.86%.

In the case of `Cc1cccnc1NC(=O)C1(n2cnnn2)CCCCC1`, the cytotoxicity at 10 µM is -2.43%.

With `CCOC(=O)c1cc2c(=O)[nH]c(=O)n(CCc3ccccc3)c2nc1C`, the cytotoxicity at 10 µM was -6.28%.

Regarding `Cc1cccc(CN2C(=O)CCC23CCN(Cc2cccn2C)CC3)n1`, the cytotoxicity at 10 µM was found to be 5.61%.

In the case of `CNC(=O)c1cn[nH]c1C1(C)CCCN(CC2(O)CCCCC2)C1` (stereo unspecified), the cytotoxicity at 10 µM is -26%.

On to `CN(C)c1cc(C(=O)NCCc2nnc(-c3ccco3)[nH]2)ccn1`, for which the cytotoxicity at 10 µM was -0.653%.

`Cc1ccc2c(n1)N(Cc1cccnc1)CCN(C1CCOCC1)C2`: the cytotoxicity at 10 µM was -71.6%.

In the case of `Nc1cc(C(=O)N2CCCC3(C=Cc4ccccc4O3)CC2)ccn1` (stereo unspecified), the cytotoxicity at 10 µM came out at 13.7%.

Turning to `O=C(Nc1ccccc1)C1=NOC2(CCCN(C(=O)N3CCCC3)C2)C1` (stereo unspecified), the cytotoxicity at 10 µM was -1.66%.

Consider `COC[C@]1(O)CCN(Cc2ccc(N(C)C)nc2)CC1(C)C`, for which the cytotoxicity at 10 µM stood at 7.63%.

In the case of `Cn1cnnc1C1CCCN(C(=O)c2ccc3c(c2)OCCCO3)C1` (stereo unspecified), the cytotoxicity at 10 µM stood at 3.66%.

For `CCn1cc(-c2cc(C(F)F)nc3sc(C(N)=O)c(N)c23)c(C)n1`, the cytotoxicity at 10 µM worked out at 3.04%.

In the case of `Cc1nn(C)c(C)c1CN(C)C1CCN(c2ncnc3[nH]cnc23)CC1`, the cytotoxicity at 10 µM was -76.7%.

Turning to `FC(F)(F)Oc1ccc(-c2noc([C@@H]3Cc4nc[nH]c4CN3)n2)cc1`, the cytotoxicity at 10 µM was -7.47%.

In the case of `COCc1nc(C(=O)N2CCCC2c2c(C)nn(C)c2C)cs1` (stereo unspecified), the cytotoxicity at 10 µM is -4.74%.

With `Cc1cccc(OCCNC(=O)C(C)S(=O)(=O)C2CCCC2)c1` (stereo unspecified), the cytotoxicity at 10 µM stood at 6.72%.

As for `O=C(c1ccsc1)N1C[C@@H]2CCN(C(=O)c3cscn3)[C@@H]2C1`, the cytotoxicity at 10 µM came to 0.0861%.

In the case of `O=S(=O)(N1CCOCC1)N1CCOC(CCCc2ccccc2)C1` (stereo unspecified), the cytotoxicity at 10 µM is -8.79%.

As for `CN(C)C(=O)CN1CCN(C(=O)c2cnn(-c3ccccc3Cl)c2)CC1`, the cytotoxicity at 10 µM is -3.67%.

`COc1cccc(-c2ncc(CN3CC[C@@H]4CC[C@H](C3)N4)s2)c1`: the cytotoxicity at 10 µM is -12.4%.

In the case of `Cc1nc(C2CCCN(C(=O)COCc3ccccc3Cl)C2)no1` (stereo unspecified), the cytotoxicity at 10 µM came to 5.8%.

With `COc1ncccc1C(=O)N1CCCC1c1nc(-c2ccccc2)n[nH]1` (stereo unspecified), the cytotoxicity at 10 µM was -8.76%.

With `CC(=O)Nc1nc(CN2CCn3c(nnc3C(C)C)C2)cs1`, the cytotoxicity at 10 µM is -2.17%.

Take `Cc1cccc(C(=O)N2CCn3c(CN4CCN(C)CC4)cnc3C2)n1`: the cytotoxicity at 10 µM was -75.2%.

Consider `O=C(c1cnn2cccnc12)N1CCCC(n2ccnc2)C1` (stereo unspecified), for which the cytotoxicity at 10 µM is -29.7%.

`CC(=O)Nc1cccc(Cn2nc(C)nc2C)c1`: the cytotoxicity at 10 µM was -3.19%.

On to `O=C(Nc1ccc2c(c1)OCO2)N1CCN(CCn2ccnc2)CC1`, for which the cytotoxicity at 10 µM was -14.2%.

Consider `CCS(=O)(=O)N[C@H]1CN(Cc2noc(COC)n2)C[C@@H]1C1CC1`, for which the cytotoxicity at 10 µM was -3.22%.

As to `CC(=O)N1CCN(C(=O)CN2CCc3c(ncn3C3CC3)C2)CC1`, the cytotoxicity at 10 µM is 3.3%.

For the compound `O=C(OCc1ccccc1)C1CCCN1Cc1nc(C2CC2)no1` (stereo unspecified), the cytotoxicity at 10 µM was -5.43%.

With `CN(C)c1ncccc1CNC(=O)N1CCN(C)c2ccccc2C1`, the cytotoxicity at 10 µM worked out at 4.72%.

Turning to `COC(=O)[C@H](CSC)Nc1nc(C2CCCC2)nc2c1cnn2C`, the cytotoxicity at 10 µM was -52.6%.

For `Cc1ccc2[nH]c(CO[C@H]3CN(C(=O)C4CC4)C[C@H]3F)nc2c1`, the cytotoxicity at 10 µM is -11.6%.

As for `CCOc1ccc(NCC(=O)NCC(=O)N2CCCC2)c(C(F)(F)F)c1`, the cytotoxicity at 10 µM was -12.8%.

Consider `Cc1nc(C2CCCN(C(=O)CCCn3ccnc3C)C2)no1` (stereo unspecified), for which the cytotoxicity at 10 µM is -13.4%.

For the compound `CCNC(=O)c1sccc1N(C)S(=O)(=O)c1ccc(Cl)cc1`, the cytotoxicity at 10 µM turned out to be 10.8%.

As to `O=C(CN1CC(n2cccn2)C1)NCC1(c2ccccc2)CCC1`, the cytotoxicity at 10 µM was -3.14%.

`CCc1nc(NCCc2nc(C)c(C)s2)c2cnn(C)c2n1`: the cytotoxicity at 10 µM was found to be 6.31%.

Regarding `CC(c1nc(C(C)(C)C)no1)S(=O)(=O)CC(=O)N1CCCC1` (stereo unspecified), the cytotoxicity at 10 µM is -2.21%.

With `N#Cc1cn(CC(=O)NC2CC2)c2ccc(Br)cc2c1=O`, the cytotoxicity at 10 µM is 27.4%.

Take `Cc1nnc(CN2CCN(Cc3nccn3C)CC2)n1C`: the cytotoxicity at 10 µM was -2.4%.

Take `CCCOc1ncccc1CNc1nnc(C)c(C)c1C#N`: the cytotoxicity at 10 µM is -14.3%.

Take `CCN1CCC(CC(=O)NCC(O)c2ccc3ccccc3c2)CC1` (stereo unspecified): the cytotoxicity at 10 µM was -5.26%.

On to `Cc1ncc2c(n1)CN(CC(=O)N1CCc3sccc3C1)CC2`, for which the cytotoxicity at 10 µM worked out at 4.68%.

For the compound `Cn1nc(CNC(=O)c2ccc(OC(F)(F)F)cc2)c2c1CCOC2`, the cytotoxicity at 10 µM was determined as 7.03%.

Consider `NCC(=O)N1CCC2(CC1)CN(C(=O)Cc1ccc(Cl)cc1)CCO2`, for which the cytotoxicity at 10 µM was 5.56%.

`O=C(c1ncccc1O)N1CCN(Cc2ccco2)C(CCO)C1` (stereo unspecified): the cytotoxicity at 10 µM is 3.89%.

`Cc1nc(N2C[C@@H](CN3CCCN(C)CC3)[C@@H](CO)C2)c2sccc2n1`: the cytotoxicity at 10 µM was -8.64%.

Regarding `N#Cc1cccc(C(=O)N2CCn3c(Cn4cncn4)cnc3C2)c1`, the cytotoxicity at 10 µM was 7.42%.

On to `CCC[C@@H]1CN(Cc2cc(C#N)n(C)c2C)C[C@H]1NS(C)(=O)=O`, for which the cytotoxicity at 10 µM is -132%.

As to `Cc1ccc(CNC2(Cc3cc(-c4ccccc4)on3)COC2)o1`, the cytotoxicity at 10 µM was -3.24%.

For `CCC(=O)N1CCC(NC2CCCC2)C1` (stereo unspecified), the cytotoxicity at 10 µM was -4.26%.

With `CC(NC(=O)CN(C)C(C)C)c1ccc(Oc2cccnc2)c(F)c1` (stereo unspecified), the cytotoxicity at 10 µM was determined as 2%.

For the compound `Cc1cc2n(n1)CC(CNCc1cnn(C)c1)CN2` (stereo unspecified), the cytotoxicity at 10 µM was found to be 5.25%.

Regarding `O=S(=O)(N1CCCCCC1)N1CCCN(CC2CCCO2)CC1` (stereo unspecified), the cytotoxicity at 10 µM was found to be 0.863%.

Consider `CCNC(=O)NC(=O)CNC(C)(C)c1ccc2c(c1)OCCO2`, for which the cytotoxicity at 10 µM is -19.7%.

`Cc1ncsc1C(=O)NCCN1CCCCCC1=O`: the cytotoxicity at 10 µM came to 12.1%.

Consider `CCN(CC1COc2ccccc2O1)C(=O)C1=NN(C)C(=O)CC1` (stereo unspecified), for which the cytotoxicity at 10 µM was -39.6%.

With `Cc1csc(C2CCCCN2C(=O)c2cnn3ccc(C)nc23)n1` (stereo unspecified), the cytotoxicity at 10 µM is -5.85%.

Take `COC(=O)[C@H]1CCCCN1C(=O)c1cccc(-n2cccn2)c1`: the cytotoxicity at 10 µM is -8.29%.

Regarding `CC(C)N(CCNCc1ccc(C#N)cc1)C1CC1`, the cytotoxicity at 10 µM is -2.54%.

In the case of `CC(C)C(=O)N1CCCC1C(=O)Nc1cc(C(F)(F)F)ccc1F` (stereo unspecified), the cytotoxicity at 10 µM is -0.359%.

In the case of `CNc1nc(C(=O)N2C[C@@H]3CC[C@H]2CN(S(C)(=O)=O)C3)cs1`, the cytotoxicity at 10 µM worked out at 0.977%.

For the compound `COc1coc(CN2CCCC(CCc3ccc(F)cc3)C2)cc1=O` (stereo unspecified), the cytotoxicity at 10 µM came to 2.16%.

In the case of `CC(=O)c1cn(CCC(=O)NCCCC(=O)O)c2ccccc12`, the cytotoxicity at 10 µM is -1.63%.

As to `CCOc1ncccc1NC(=O)C1CCS(=O)(=O)C1` (stereo unspecified), the cytotoxicity at 10 µM was -16.7%.

With `COc1cc(C(C)NCc2scnc2C)ccc1SC(F)F` (stereo unspecified), the cytotoxicity at 10 µM turned out to be 36.8%.

On to `CN(Cc1cc(-c2cccnc2)no1)C(=O)c1cccn1C`, for which the cytotoxicity at 10 µM is -1.1%.

On to `CN1CCCN(c2ccc(F)cc2CNC(=O)c2cccnc2)CC1`, for which the cytotoxicity at 10 µM was -2.52%.

For `CS(=O)(=O)N1CCC(c2cnc(-c3cn[nH]c3)cn2)CC1`, the cytotoxicity at 10 µM was 3.64%.

As to `CC(C)CCOCCNC(=O)Nc1cc(C(F)(F)F)c[nH]c1=O`, the cytotoxicity at 10 µM was -1.72%.

On to `O=C(Cc1cccc(F)c1F)NS(=O)(=O)c1ccc(Cl)cc1F`, for which the cytotoxicity at 10 µM was -6.11%.

For the compound `CCc1nc(CCNC(=O)Nc2ccc(C(=O)NC)cc2C)cs1`, the cytotoxicity at 10 µM turned out to be 27.7%.

Consider `COCc1cccc(CNc2cnn(C(C)(C)C)c(=O)c2Cl)c1`, for which the cytotoxicity at 10 µM amounted to 59.2%.

`COC(=O)c1ccc(F)c(Cn2nc(C)cc2C)c1`: the cytotoxicity at 10 µM is 4.11%.

With `O=C([C@H]1CCCO1)N1CCN(CCn2cccn2)c2ncccc2C1`, the cytotoxicity at 10 µM is -106%.

With `COc1cccc(C2SCC(=O)Nc3n[nH]cc32)c1OC(C)C` (stereo unspecified), the cytotoxicity at 10 µM amounted to 5.09%.

For the compound `O=C(NCC1CCOC1)c1cc(-c2cccc(Cl)c2)[nH]n1` (stereo unspecified), the cytotoxicity at 10 µM was -1.74%.

On to `CCCc1ccc(S(=O)(=O)NC2(CC(N)=O)CCC2)cc1`, for which the cytotoxicity at 10 µM was determined as 17.9%.

With `CC(C)N1CC[C@@](C)(O)[C@H](n2ccc(=O)[nH]c2=O)C1`, the cytotoxicity at 10 µM amounted to 6.61%.

Consider `CC(C)C(C)(C#N)NC(=O)Cn1cc(-c2ccccc2)cn1` (stereo unspecified), for which the cytotoxicity at 10 µM came to 8.34%.

On to `Cc1ccccc1C(C)N(C)Cc1nc2c(cnn2C)c(=O)[nH]1` (stereo unspecified), for which the cytotoxicity at 10 µM is -6.69%.

In the case of `O=C(c1c2c(NCC3CC3)ncnc2n2ccccc12)N1CCCC1`, the cytotoxicity at 10 µM is 9.31%.

Regarding `CC(CNC(=O)CCc1ccccn1)c1ccsc1` (stereo unspecified), the cytotoxicity at 10 µM is -3.3%.
